Assay results from ChEMBL document CHEMBL1158700, “Phenolic constituents of the rhizomes of the Thai medicinal plant Belamcanda chinensis with proliferative activity for two breast cancer cell lines” (2005).

How the values were obtained:
Format in all cases: functional
MCF7 [1] = test: Estrogenic activity in human MCF7 cells assessed as drug level causing stimulation of cell proliferation equivalent to 10 pM estradiol by alamar blue assay
Method in brief: (§1)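 MCF-7 cells were maintained in MEM with 6 ng/mL insulin, pyruvate, NEAA, glutamine and 10% FBS. For the assay, 1 × 10^4 cells/well went into phenol red-free RPMI with 5% DCC-treated FBS. Compounds were given in DMSO (control 1% DMSO) at 10 nM–100 µM for 96 h at 37 °C. Estradiol dilutions served as reference. Read-out: Alamar Blue, 3 h, fluorescence ex 530/em 590 nm. Values came from linear regression, ≥5 concentrations, quadruplicate.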

T47D [2] = test: Estrogenic activity in human T47D cells assessed as drug level causing stimulation of cell proliferation equivalent to 10 pM estradiol by alamar blue assay
Method in brief: (§2)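 T47D cells were grown in RPMI-1640 with pyruvate, NEAA, glutamine and 10% FBS, then plated at 1 × 10^4 cells/well in phenol red-free RPMI with 5% DCC-treated FBS. Compounds were added in DMSO (1% DMSO control) and incubated 96 h at 37 °C, 5% CO2, alongside serial estradiol. Alamar Blue was read after 3 h (ex 530/em 590 nm). Values came from linear regression over ≥5 concentrations, quadruplicate.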

MCF7 [3] = test: Estrogenic activity in human MCF7 cells assessed as drug level causing stimulation of cell proliferation equivalent to 100 pM estradiol by alamar blue assay; method in brief: as §1
T47D [4] = test: Estrogenic activity in human T47D cells assessed as drug level causing stimulation of cell proliferation equivalent to 100 pM estradiol by alamar blue assay; method in brief: as §2

SMILES | Activity (MCF7 [1]) [µM] | Activity (T47D [2]) [µM] | Activity (MCF7 [3]) [µM] | Activity (T47D [4]) [µM]
COc1ccc(-c2coc3cc(O[C@@H]4O[C@H](CO)[C@@H](O)[C@H](O)[C@H]4O)c(OC)c(O)c3c2=O)cc1O [IRISTECTORIN A] | 26.1 |  |  | 
Oc1ccc(/C=C/c2cc(O)cc(O)c2)cc1 [RESVERATROL] | 1.6 | 0.03 |  | 
COc1c(O[C@@H]2O[C@H](CO)[C@@H](O)[C@H](O)[C@H]2O)cc2occ(-c3ccc(O)cc3)c(=O)c2c1O [TECTORIDIN] | 0.02 | 0.2 | 0.08 | 
O=C(c1ccc(O)cc1)c1c(O)cc(O)cc1O [IRIFLOPHENONE] | 0.7 | 4.9 | 6.8 | 
COc1cc(-c2coc3cc4c(c(OC)c3c2=O)OCO4)cc(OC)c1OC [IRISFLORENTIN] | 50.3 |  |  | 
O=c1c(-c2ccc(O)cc2)coc2cc(O)cc(O)c12 [GENISTEIN] | 0.003 | 0.001 | 0.013 | 0.009
COc1c(O)cc2occ(-c3ccc(O)cc3)c(=O)c2c1O [TECTORIGENIN] | 0.3 | 0.04 | 1 | 0.5
COc1c(O)cc2occ(-c3ccc(O)c(O)c3)c(=O)c2c1O [IRILIN D] | 5.6 |  | 12.7 | 
COc1cc(-c2coc3cc(O[C@@H]4O[C@H](CO)[C@@H](O)[C@H](O)[C@H]4O)c(OC)c(O)c3c2=O)ccc1O [IRISTECTORIN B] | 77.3 |  |  | 
O=C(Cc1cc(O)cc(O)c1)c1ccc(O)cc1 [BELAMPHENONE] | 0.8 | 0.09 | 12.8 | 37.1
